Results taken from PubChem BioAssay AID488974 (NMMLSC, 2010).
Activity calls are given as the source filed them.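 Rule for the calls: active = ratio of toxic midpoint dose to chemo-reversal midpoint dose above 10, among compounds with toxic midpoint under 15 µM; inactive = the rest.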

System: Igrove/Jurkat-DNR chemoreversal, trypan blue viability, 7 d
Experiment: chemoreversal in ABCG2 cells, dose response, ABC transporter inhibitor project, paired ABCB1 counter-screen, SAR hit validation (AID 488974)
Details: for CC50: measured here: toxicity in resistant cells alone
How it was run: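 Material – drug-resistant human Igrove (ABCG2 arm) and Jurkat/DNR (ABCB1 counterscreen) cells · Also added – constant mitoxantrone or daunorubicin level · Doses – test compound dose series spanning 0.1–100 µM · Schedule – compound exposure over 7 days · Signal – trypan blue microscopy counts · Evaluation – chemo-reversal 50% viability concentration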

Compound | EC50 | CC50
O=C(C1CCCO1)N1CCN(c2c3c(nc4cc(-c5cccc(F)c5)nn24)CCCC3)CC1 (centres undefined) | 0.2 µM | 17.5 µM
O=C(c1ccco1)N1CCN(c2cc(-c3ccccc3)nc3cc(-c4cccc(F)c4)nn23)CC1 | 0.76 µM (inactive) | 8.25 µM
O=C(c1ccoc1)N1CCN(c2cc(-c3ccncc3)nc3cc(-c4cccc(Cl)c4)nn23)CC1 | 0.89 µM | 57.8 µM
O=C(c1ccoc1)N1CCN(c2cc(-c3ccccc3)nc3cc(-c4ccncc4)nn23)CC1 | 1.5 µM | 22.3 µM
COc1cccc(C(=O)N2CCN(c3cc(-c4ccccc4)nc4cc(-c5cccc(Cl)c5)nn34)CC2)c1 | 0.21 µM | > 101 µM
COc1cccc(-c2cc3nc(C)c(C)c(N4CCN(Cc5ccco5)CC4)n3n2)c1 | 0.09 µM | > 100 µM
O=C(c1ccncc1)N1CCN(c2cc(-c3ccccc3)nc3cc(-c4cccc(Cl)c4)nn23)CC1 | 0.15 µM | 28.3 µM
COc1ccc(-c2[nH]nc3nc(N4CCN(C(=O)c5ccoc5)CC4)cc(C(F)(F)F)c23)cc1 | 0.46 µM (inactive) | 1.31 µM
O=C(c1ccoc1)N1CCN(c2cc(-c3ccco3)nc3cc(-c4ccccc4)nn23)CC1 | 0.31 µM | 18.3 µM
COc1cccc(-c2cc(N3CCN(C(=O)c4ccoc4)CC3)n3nc(-c4cccc(OC)c4)cc3n2)c1 | 0.68 µM | > 100 µM
COc1ccc(-c2cc3nc(-c4ccccc4)cc(N4CCN(C(=O)c5ccccc5)CC4)n3n2)cc1 | 0.2 µM | 82.6 µM
O=C(Cc1ccccc1)N1CCN(c2cc(-c3ccccc3)nc3cc(-c4cccc(Cl)c4)nn23)CC1 | 0.6 µM | > 100 µM
COc1cc(OC)cc(-c2cc3nc(C)c(C)c(N4CCN(C(=O)c5ccoc5)CC4)n3n2)c1 | 0.95 µM | > 100 µM
Cc1cc(N2CCN(C(=O)c3ccco3)CC2)n2nc(-c3ccccc3)nc2n1 | 2.94 µM (inactive) | 16.2 µM
COc1cccc(-c2cc3nc(C)c(C)c(N4CCN(C(=O)c5ccoc5)CC4)n3n2)c1 | 0.76 µM | > 100 µM
COc1cccc(-c2cc3nc(-c4ccco4)cc(N4CCN(C(=O)c5ccoc5)CC4)n3n2)c1 | 1 µM | > 100 µM
Cc1nc2cc(-c3cccc(Cl)c3)nn2c(N2CCN(C(=O)c3ccsc3)CC2)c1C | 0.49 µM (inactive) | 14.9 µM
CC(=O)N1CCN(c2c(C)c(C)nc3cc(-c4cccc(F)c4)nn23)CC1 | 0.73 µM | > 100 µM
COc1ccccc1-c1cc2nc(-c3ccccc3)cc(N3CCN(C(=O)c4ccoc4)CC3)n2n1 | 0.49 µM (inactive) | 6.5 µM

Compound | EC50 | CC50
COc1ccc(-c2cc3nc(-c4ccccc4)cc(N4CCN(C(=O)c5ccsc5)CC4)n3n2)cc1 | 0.17 µM | 30.6 µM
COc1ccc(-c2cc3nc(C)c(C)c(N4CCN(C(C)=O)CC4)n3n2)cc1 | 3.28 µM | 81.7 µM
O=C(c1ccco1)N1CCN(c2cc(Cc3ccccc3)nc3cc(-c4cccc(Cl)c4)nn23)CC1 | 1.38 µM (inactive) | 10.5 µM
Cc1nc2cc(-c3ccc(F)cc3)nn2c(N2CCN(C(=O)c3ccco3)CC2)c1C | 0.12 µM (inactive) | 5.33 µM
O=C(c1ccoc1)N1CCN(c2cc(-c3cccnc3)nc3cc(-c4cccc(Cl)c4)nn23)CC1 | 0.02 µM (inactive) | 5.77 µM
Cc1nc2cc(-c3cccc(Cl)c3)nn2c(N2CCN(C(=O)c3ccoc3)CC2)c1C | 0.6 µM | > 100 µM
Cc1ccc(-c2cc3nc(-c4ccccc4)cc(N4CCN(C(=O)c5ccoc5)CC4)n3n2)cc1 | 0.45 µM | 86 µM
Cc1cc(N2CCN(C(=O)c3ccco3)CC2)n2nc(-c3ccc(F)cc3)cc2n1 | 0.14 µM | 40.4 µM
COc1ccc(-c2cc3nc(-c4ccccc4)cc(N4CCN(C(=O)c5ccoc5)CC4)n3n2)cc1 | 0.38 µM | > 100 µM
Cc1cc(N2CCN(C(=O)c3ccco3)CC2)n2nc(C)c(-c3ccccc3)c2n1 | 2.18 µM | 22.3 µM
Cc1nc2ncnn2c(N2CCN(C(=O)c3ccco3)CC2)c1Cc1ccccc1 | 10.1 µM (inactive) | > 100 µM
Cc1nc2cc(-c3cccc(Cl)c3)nn2c(N2CCN(C(=O)c3ccco3)CC2)c1C | 0.17 µM | 47.4 µM
O=C(c1ccoc1)N1CCN(c2cc(-c3ccco3)nc3cc(-c4cccc(Cl)c4)nn23)CC1 | 1.38 µM (inactive) | 10.8 µM
O=C(c1ccco1)N1CCN(c2cc(-c3ccccc3)nc3cc(-c4cccc(Cl)c4)nn23)CC1 | 0.14 µM (inactive) | 6 µM
Cc1nc2cc(-c3ccc4c(c3)OCO4)nn2c(N2CCN(C(=O)c3ccoc3)CC2)c1C | 1.63 µM | > 100 µM
O=C(c1cccnc1)N1CCN(c2cc(-c3ccccc3)nc3cc(-c4cccc(Cl)c4)nn23)CC1 | 0.13 µM (inactive) | 10.3 µM
O=C(c1ccco1)N1CCN(c2c3c(nc4cc(-c5cccc(F)c5)nn24)CCCC3)CC1 | 0.39 µM (inactive) | 5.77 µM
COc1ccc(-c2cc3nc(C)c(C)c(N4CCN(C(=O)c5ccco5)CC4)n3n2)cc1 | 1.44 µM (inactive) | 10.5 µM
